Legend:
Rattus norvegicus [1] = test: Amount of glucose in obese Zucker rats after 2 weeks of treatment at a dose of 3 mg/kg/day; assay type: functional
Summary of the method: (§1)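 Female Zucker fatty rats [Crl:(Zuc)-faBR], 10–12 weeks old (400–500 g), gavaged daily with vehicle (20% EtOH/80% PEG-200, 0.25% of body weight) or compound. After a 6-h fast, blood glucose was read by glucometer from tail-prick blood of unanesthetized rats before dosing and after 1 and 2 weeks. Values are mean ± SEM.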

Rattus norvegicus [2] = test: Percent increase in HDL-cholesterol in obese Zucker rats after 1 week of treatment at a dose of 30 mg/kg/day; assay type: functional
Summary of the method: (§2)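 Female Zucker fatty rats [Crl:(Zuc)-faBR], 10–12 weeks, 400–500 g, acclimated 7 days on chow. Compound or vehicle (20% EtOH/80% PEG-200) given by daily oral gavage for 2 weeks, 0–100 mg/kg/day. After a 6 h fast, blood was taken before dosing, at 1 wk and at 2 wk. Serum lipids, NEFA and insulin (ELISA) were measured; glucose by glucometer. HDL/non-HDL-C came from Superose 6 gel-filtration profiles. Values are % change from pretreatment, mean ± SEM.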

Rattus norvegicus [3] = test: Amount of glucose in obese Zucker rats after 1 week of treatment at a dose of 30 mg/kg/day; assay type: functional; summary of the method: as §1
Rattus norvegicus [4] = test: Amount of insulin in obese Zucker rats at pre-treatment at a dose of 10 mg/kg/day; assay type: functional
Summary of the method: (§3)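 Female obese Zucker rats [Crl:(Zuc)-faBR], 400–500 g, given daily oral gavage in 20% EtOH/80% PEG-200 for up to 14 days. After a 6-h fast, serum was collected pretreatment and at day 7 (orbital bleed) and day 14 (cardiac puncture) and stored at -80 °C. Insulin was measured by ELISA. Values are mean ± SEM.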

Rattus norvegicus [5] = test: Amount of HDL-cholesterol in obese Zucker rats after 1 week of treatment at a dose of 100 mg/kg/day; assay type: functional
Summary of the method: (§4)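 Female Zucker fatty rats [Crl:(Zuc)-faBR], 10–12 weeks old (400–500 g), dosed once daily by oral gavage in 20% EtOH/80% PEG-200 (dose volume 0.25% of body weight). Rats were fasted 6 h and bled before dosing and at day 7 (orbital plexus), and at day 14 (cardiac puncture). Serum cholesterol fractions came from Superose 6 gel-filtration lipoprotein profiles (% peak area × serum total cholesterol). Values are mean ± SEM.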

Rattus norvegicus [6] = test: Amount of triglycerides in obese Zucker rats at pre-treatment at a dose of 0 mg/kg/day; assay type: functional
Summary of the method: (§5)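 Female Zucker fatty rats [Crl:(Zuc)-faBR], 10–12 weeks old (400–500 g), dosed once daily by oral gavage in 20% EtOH/80% PEG-200 for up to 14 days. After a 6-h fast, serum was taken pre-dose, at day 7 (orbital venous plexus, O2/CO2 anaesthesia) and at day 14 (cardiac puncture), stored at −80 °C, and assayed on a Hitachi 912 automatic analyzer. Mean ± SEM.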

Rattus norvegicus [7] = test: Percentage change of HDL cholesterol levels in obese female Zucker rats after 1 week of pre-treatment at a dose of 100 mg/kg/day; assay type: functional
Summary of the method: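 Obese female Zucker fatty rats were gavaged once daily with 30 or 100 mg/kg/day in 20% EtOH/80% PEG-200 for 2 weeks. Sera were collected after a 6 h fast, before dosing, at 1 week (orbital plexus) and at 2 weeks (cardiac puncture). HDL-C was total cholesterol multiplied by HDL area fraction from gel-filtration lipoprotein profiles. Reported as % change from pretreatment ± SEM.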

Rattus norvegicus [8] = test: Percent increase in HDL-cholesterol in obese Zucker rats after 1 week of treatment at a dose of 100 mg/kg/day; assay type: functional; summary of the method: as §2
Rattus norvegicus [9] = test: Amount of nonesterified fatty acids in obese Zucker rats after 1 week of treatment at a dose of 0 mg/kg/day; assay type: functional; summary of the method: as §5
Rattus norvegicus [10] = test: Amount of glucose in obese Zucker rats after 2 weeks of treatment at a dose of 10 mg/kg/day; assay type: functional; summary of the method: as §1
Rattus norvegicus [11] = test: Amount of insulin in obese Zucker rats after 1 week of treatment at a dose of 10 mg/kg/day; assay type: functional; summary of the method: as §3
Rattus norvegicus [12] = test: Percentage change of triglycerides in obese female Zucker rats after 2 weeks of pre-treatment at a dose of 100 mg/kg/day; assay type: functional
Summary of the method: (§6)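 Female Zucker fatty rats [Crl:(Zuc)-faBR], 10–12 weeks old (400–500 g), acclimated 7 days and fed rodent chow. Dosed once daily by oral gavage in 20% EtOH/80% PEG-200 (v/v), at 0.25% of body weight, for 2 weeks. Blood taken after a 6-h fast: orbital plexus before dosing and at day 7, cardiac puncture at day 14. Serum lipoprotein cholesterol measured by Superose 6 gel filtration with on-line cholesterol detection. Values are % change from pretreatment, mean ± SEM.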

Rattus norvegicus [13] = test: Amount of HDL-cholesterol in obese Zucker rats after 1 week of treatment at a dose of 10 mg/kg/day; assay type: functional; summary of the method: as §4
Rattus norvegicus [14] = test: Amount of triglycerides in obese Zucker rats after 1 week of treatment at a dose of 10 mg/kg/day; assay type: functional; summary of the method: as §5
Rattus norvegicus [15] = test: Amount of HDL-cholesterol in obese Zucker rats at pre-treatment at a dose of 10 mg/kg/day; assay type: functional; summary of the method: as §4
Rattus norvegicus [16] = test: Percent increase in triglycerides in obese Zucker rats after 2 weeks of treatment at a dose of 0 mg/kg/day; assay type: functional; summary of the method: as §2
Rattus norvegicus [17] = test: Percent increase in non-HDL-cholesterol in obese Zucker rats after 2 weeks of treatment at a dose of 0 mg/kg/day; assay type: functional; summary of the method: as §2
[18] = Concentration required for inhibition of lipid synthesis in primary cultures of rat hepatocytes; assay type: functional, cell-based; conditions: Hepatocyte
Summary of the method: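 Primary hepatocytes from male Sprague-Dawley rats (Seglen isolation), plated at 1.5×10^5 cells/cm² on collagen in serum-containing DMEM, switched to serum-free medium after 4 h, grown overnight to monolayers. Cells incubated 4 h with 0.25 μCi [1-14C]acetate/well (1 Ci/mol final) plus 0, 1, 3, 10, 30, 100 or 300 μM compound. Lipids extracted into scintillant and counted; IC50 taken from lipid synthesis rates.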

Rattus norvegicus [19] = test: Percent decrease in triglycerides in obese Zucker rats after 1 week of treatment at a dose of 10 mg/kg/day; assay type: functional; set-up: scale not given: the % may be the effect or the level left; summary of the method: as §2
Rattus norvegicus [20] = test: Amount of insulin in obese Zucker rats after 2 weeks of treatment at a dose of 100 mg/kg/day; assay type: functional; summary of the method: as §3
Rattus norvegicus [21] = test: Amount of glucose in obese Zucker rats at pre-treatment at a dose of 0 mg/kg/day; assay type: functional; summary of the method: as §1
Rattus norvegicus [22] = test: Percentage change of non-HDL cholesterol levels in obese female Zucker rats after 2 weeks of pre-treatment at a dose of 100 mg/kg/day; assay type: functional; summary of the method: as §6
Rattus norvegicus [23] = test: Amount of non-HDL-cholesterol in obese Zucker rats after 2 weeks of treatment at a dose of 3 mg/kg/day; assay type: functional
Summary of the method: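 Female obese Zucker fatty rats [Crl:(Zuc)-faBR], 10–12 weeks old (400–500 g), on chow. Compound in 20% EtOH/80% PEG-200 (v/v) given by daily oral gavage. After a 6-h fast, serum was taken before dosing and at 7 days (orbital plexus), and at 14 days (cardiac puncture). Lipoprotein cholesterol came from Superose 6HR gel-filtration profiles × serum total cholesterol. Mean ± SEM.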

Rattus norvegicus [24] = test: Amount of insulin in obese Zucker rats at pre-treatment at a dose of 0 mg/kg/day; assay type: functional; summary of the method: as §3
Rattus norvegicus [25] = test: Percent decrease in non-HDL-cholesterol in obese Zucker rats after 2 weeks of treatment at a dose of 100 mg/kg/day; assay type: functional; set-up: scale not given: the % may be the effect or the level left; summary of the method: as §2

## CC(C)(CO)CCCCC(=O)CCCCC(C)(C)CO
Rattus norvegicus [1]
  Activity: 103 mg/dL
Rattus norvegicus [2]
  Activity: 40%
Rattus norvegicus [3]
  Activity: 112 mg/dL
Rattus norvegicus [4]
  Activity: 8.4 ng/mL
Rattus norvegicus [5]
  Activity: 78 mg/dL
Rattus norvegicus [6]
  Activity: 933 mg/dL
Rattus norvegicus [7]
  Change: 111%
Rattus norvegicus [8]
  Activity: 73%
Rattus norvegicus [9]
  Activity: 1.3 mg/dL
Rattus norvegicus [10]
  Activity: 110 mg/dL
Rattus norvegicus [11]
  Activity: 7.5 ng/mL
Rattus norvegicus [12]
  Change: -29%
Rattus norvegicus [13]
  Activity: 52 mg/dL
Rattus norvegicus [14]
  Activity: 602 mg/dL
Rattus norvegicus [15]
  Activity: 46 mg/dL
Rattus norvegicus [16]
  Activity: 18%
Rattus norvegicus [17]
  Activity: 20%
[18]
  IC50: 4 µM
Rattus norvegicus [19]
  Activity: -23%
Rattus norvegicus [20]
  Activity: 11 ng/mL
Rattus norvegicus [21]
  Activity: 125 mg/dL
Rattus norvegicus [22]
  Change: -10%
Rattus norvegicus [23]
  Activity: 22 mg/dL
Rattus norvegicus [24]
  Activity: 9.1 ng/mL

## CC(C)(CCCCCC(=O)CCCCCC(C)(C)C(=O)O)C(=O)O
Rattus norvegicus [1]
  Activity: 124 mg/dL
Rattus norvegicus [2]
  Activity: 156%
Rattus norvegicus [4]
  Activity: 9.9 ng/mL
Rattus norvegicus [5]
  Activity: 100 mg/dL
Rattus norvegicus [6]
  Activity: 950 mg/dL
Rattus norvegicus [25]
  Activity: -88%
Rattus norvegicus [7]
  Change: 72%
Rattus norvegicus [8]
  Activity: 51%
Rattus norvegicus [9]
  Activity: 1.3 mg/dL
Rattus norvegicus [11]
  Activity: 10.5 ng/mL
Rattus norvegicus [12]
  Change: -94%
Rattus norvegicus [13]
  Activity: 136 mg/dL
Rattus norvegicus [14]
  Activity: 553 mg/dL
Rattus norvegicus [15]
  Activity: 86 mg/dL
Rattus norvegicus [16]
  Activity: 25%
Rattus norvegicus [17]
  Activity: 40%
[18]
  IC50: 3 µM
Rattus norvegicus [19]
  Activity: -36%
Rattus norvegicus [20]
  Activity: 6 ng/mL
Rattus norvegicus [21]
  Activity: 129 mg/dL
Rattus norvegicus [22]
  Change: -99%
Rattus norvegicus [24]
  Activity: 9.1 ng/mL

## CC(C)(CCCCC(=O)CCCCC(C)(C)C(=O)O)C(=O)O
Rattus norvegicus [1]
  Activity: 103 mg/dL
Rattus norvegicus [2]
  Activity: 56%
Rattus norvegicus [3]
  Activity: 115 mg/dL
Rattus norvegicus [4]
  Activity: 10.6 ng/mL
Rattus norvegicus [5]
  Activity: 66 mg/dL
Rattus norvegicus [6]
  Activity: 130 mg/dL
Rattus norvegicus [25]
  Activity: -29%
Rattus norvegicus [7]
  Change: 54%
Rattus norvegicus [8]
  Activity: 74%
Rattus norvegicus [9]
  Activity: 1.5 mg/dL
Rattus norvegicus [10]
  Activity: 113 mg/dL
Rattus norvegicus [11]
  Activity: 7.7 ng/mL
Rattus norvegicus [12]
  Change: -69%
Rattus norvegicus [13]
  Activity: 47 mg/dL
Rattus norvegicus [14]
  Activity: 692 mg/dL
Rattus norvegicus [15]
  Activity: 37 mg/dL
[18]
  IC50: 3 µM
Rattus norvegicus [20]
  Activity: 9.5 ng/mL
Rattus norvegicus [21]
  Activity: 134 mg/dL
Rattus norvegicus [22]
  Change: -41%
Rattus norvegicus [23]
  Activity: 24 mg/dL
Rattus norvegicus [24]
  Activity: 9.8 ng/mL
